97 molecules from ChEMBL document CHEMBL4513216, “Probing the Open Global Health Chemical Diversity Library for Multistage-Active Starting Points for Next-Generation Antimalarials” (ACS Infect Dis, 2020) can be followed below.

This series is described as follows: Toxicity liver stage against HepG2, at 10uM. The format is cell-based. Set-up: test concentration 10 uM, cell line HepG2-A16-CD81EGFP. The settings on record: human, HepG2-A16-CD81EGFP cells; read-out: INHIBITION
The method in brief: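 Uninfected HepG2-A16-CD81EGFP cells, 3 × 10^3 per well, 1536-well, plated on prespotted compound at 10 μM final, parasite-free screening media added to match infected plates; puromycin 10 μM positive, DMSO 0.5% negative; run in parallel with 48 h PbLuc assay at 37 °C, 5% CO2; viability by CellTiter-Glo luminescence, normalized to controls.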
`CS(=O)(=O)c1ccc(-c2ccccc2C(=O)O)cc1`: the cytotoxicity at 10 µM turned out to be 0.238%.
The value for `COCC(=O)Nc1cnc(N2CCCC2)nc1` was -5.93%; that for `Cn1c2c(c(=O)n1C)CN(C(=O)c1ccco1)CCC2` was 10.5%.
Take `FC1(F)CCN(c2ccccc2)CC12CCN(c1ncccn1)C2` (configuration not stated): the cytotoxicity at 10 µM was determined as 3.71%.
For `CCc1ncnc2c1CCN(c1ncc(F)cn1)CC2`, the cytotoxicity at 10 µM is 7.86%.
As for `Cc1ccc(N2CCc3sc(C(=O)NCCN4CCCC4)cc32)nn1`, the cytotoxicity at 10 µM was -2.19%.
As to `COCC(=O)N1CCCn2c(CN3CCCC3=O)nnc2C1`, the cytotoxicity at 10 µM is -123%.
As for `COc1cccc(-c2nc(C)c(C(=O)N[C@@H](C)C(=O)O)s2)c1`, the cytotoxicity at 10 µM came to 6.51%.
The value for `CNC(=O)c1cc2c(nc1NC(C)C)CCN(C(=O)NC(C)C)CC2` was -0.0714%; that for `Cc1nnn2c1COCC(CNC(=O)c1ccc3[nH]ccc3c1)C2` (configuration not stated) was -10.7%.
In the case of `CC(C)=CCCC(C)(O)c1cc(C(N)=O)no1` (configuration not stated), the cytotoxicity at 10 µM turned out to be 3.56%.
With `CCN1CCN(c2nc(C(C)C)nc3c(C)nn(CC)c23)CC1`, the cytotoxicity at 10 µM was -12.6%.
As for `c1cnc(Nc2ccc(C3CCCCN3)cn2)cn1` (configuration not stated), the figure is 1.24%; as for `CCN1CCCC(NC(=O)CCn2c(C(F)F)cc3cccnc32)C1` (configuration not stated), -0.212%; as for `Cc1nc(Nc2nnc(C)s2)cc(C2CCCN2C(C)C)n1` (configuration not stated), -23.9%.
Regarding `CC(=O)N1CCC(c2nc(C)cc(-c3ccccc3C(=O)O)n2)CC1`, the cytotoxicity at 10 µM is -28%.
The value for `Cn1cc(NS(=O)(=O)CCOc2ccc(F)cc2)cn1` was -0.77%; that for `Cc1cccc(C2CCCCCN2C(=O)c2cn(CC(N)=O)nn2)c1` (configuration not stated) was 1.51%.
For the molecule `O=C(CCc1nnc(-c2ccccc2)o1)N1CCCC1c1ccc[nH]1` (configuration not stated), the cytotoxicity at 10 µM was -3.33%.
As for `O=S(=O)(c1cncc(F)c1)N1CCC2(CCOC2)C1` (configuration not stated), the figure is -0.872%.
For `CNC(=O)c1cccc(CNC2CCCSc3ccccc32)c1` (configuration not stated), the cytotoxicity at 10 µM was -2.64%.
As for `CC(=O)NCc1ccc(S(=O)(=O)NC(=O)c2ccc3c(c2)CCO3)s1`, the figure is 16.1%; as for `CC(O)CCN(C)S(=O)(=O)Cc1ccc(Cl)c(Cl)c1` (configuration not stated), 3.92%; as for `Cc1ccc2c(c1)N(C(=O)c1nccnc1N)CC(C)O2` (configuration not stated), -1.65%.
The value for `Cc1nccc(CNC(=O)NCCC(=O)N2CCCc3ccccc32)n1` was -0.457%.
As for `CCCC(C)N(C)Cc1nnc(-c2ccc(Br)s2)o1` (configuration not stated), the cytotoxicity at 10 µM is -1.16%.
As for `CC(C)Oc1ccccc1C(=O)NC1CC(=O)N(CC(F)(F)F)C1` (configuration not stated), the figure is 4.37%.
The value for `Cc1cc(C)c2nc(C3CC3)cc(C(=O)N3CCCC3C(N)=O)c2c1` (configuration not stated) was -1.11%; that for `CC(NC(=O)CCn1cccn1)c1cn(-c2ccccc2)nn1` (configuration not stated) was 0.554%.
Consider `O=C(CCNC(=O)NC1CC1)NCc1ccccc1`, for which the cytotoxicity at 10 µM turned out to be 8.12%.
For `CNS(=O)(=O)c1cccc(CNc2ccc(C#N)cn2)c1`, the cytotoxicity at 10 µM is -4.36%.
Turning to `O=C1CCN(C(=O)C2(c3ccc(F)cc3)CCCCC2)CCN1`, the cytotoxicity at 10 µM is -7.4%.
Regarding `CCS(=O)(=O)N1CCC(Nc2ccc(C#N)cc2F)CC1`, the cytotoxicity at 10 µM was 5.65%.
Turning to `CN(CCC#N)C(=O)CSc1cc(F)ccc1F`, the cytotoxicity at 10 µM worked out at 13.2%.
`O=C(c1ccn(-c2ccccc2Cl)n1)N1CCCSCC1`: the cytotoxicity at 10 µM came to 4.22%.
In the case of `COc1ccc(NC(=O)c2ccoc2C)c(N2CCN(C(C)=O)CC2)n1`, the cytotoxicity at 10 µM is -9.09%.
As to `Cc1nc(C(=O)N(C)CC(=O)N(C)C)nn1-c1ccccc1C(C)C`, the cytotoxicity at 10 µM was -6.5%.
Regarding `Cc1nc2n(n1)CC(NCc1ccnc(-c3ccccc3)n1)CC2` (configuration not stated), the cytotoxicity at 10 µM is -0.898%.
The value for `O=C(Cc1ccc2c(c1)OCO2)N1CCCN(c2nccs2)CC1` was -11.9%; that for `Cc1cc(NC(=O)CNc2cccc(C(=O)N3CCCC(O)C3)c2)no1` (configuration not stated) was -2.21%; that for `O=C(NC1CCN(C2CC2)CC1)c1[nH]nc(C2CC2)c1Cl` was 2.64%.
`CC(NCC1CCN(CCO)CC1)c1cccnc1` (configuration not stated): the cytotoxicity at 10 µM was -5.6%.
For `O=C(NCCCO)Nc1cccc(C[S+]([O-])c2ccccc2)c1` (configuration not stated), the cytotoxicity at 10 µM came to 0.0964%.
Take `CC(C)n1nc2c(cc1=O)CN(Cc1ccc(-n3cccn3)cc1)CC2`: the cytotoxicity at 10 µM is -145%.
Take `O=C(CNC(=O)c1cnc2ccccc2c1O)NCCCn1ccnc1`: the cytotoxicity at 10 µM was -5.28%.
The value for `CCOc1cccc(CNC(=O)c2cnn(CC)c2C(F)(F)F)c1` was 11.7%; that for `CN(C)c1cc(CNC(=O)NCC2(C)CCCS2)ccn1` (configuration not stated) was 6.64%.
With `c1cncc(-c2ccnn2CN2CCC3(CC2)OCCO3)c1`, the cytotoxicity at 10 µM worked out at 8.19%.
For the molecule `CC(NC(=O)NCCc1nc(C(F)(F)F)cs1)C(=O)N(C)C` (configuration not stated), the cytotoxicity at 10 µM came to 5.04%.
For the molecule `COc1cccc(Cc2nnc(SC3CCOC3=O)o2)c1` (configuration not stated), the cytotoxicity at 10 µM turned out to be 12.9%.
Turning to `COCCNC(=O)c1ccc(C)c(-n2cccc2)c1`, the cytotoxicity at 10 µM is -3.06%.
As for `OCc1csc(N2CCCC(CO)(Cc3cccc(Cl)c3)C2)n1` (configuration not stated), the figure is 8.87%.
As to `CSCCC(=O)N1C[C@H](Nc2ccnc(C)n2)[C@@H](C(C)C)C1`, the cytotoxicity at 10 µM was -1.13%.
As for `O=C(c1ccc2nccn2c1)N(CCO)Cc1ccccc1F`, the figure is 5.27%.
Consider `O=C(O)C1(Oc2cccc(F)c2)CCN(C2CCOCC2)CC1`, for which the cytotoxicity at 10 µM was -7.16%.
For `CCCN1CCN(C(=O)c2ccc3ccccc3n2)[C@H]2CS(=O)(=O)C[C@H]21`, the cytotoxicity at 10 µM was -3.31%.
Consider `Cc1ccc2[nH]c(=O)c(CN(C)Cc3cc(C4CC4)[nH]n3)cc2c1`, for which the cytotoxicity at 10 µM was -3.07%.
`O=C(CCn1cc(Cl)cn1)N1CCCC(O)(CO)CC1` (configuration not stated): the cytotoxicity at 10 µM was -145%.
`COCCN(Cc1sccc1C)C(=O)c1c(O)cccc1F`: the cytotoxicity at 10 µM was -137%.
With `CN(C)CCC1CN(C(=O)c2cccc3c2OCC3)CCO1` (configuration not stated), the cytotoxicity at 10 µM was determined as 2.13%.
As for `Cc1nnc(NC(=O)N2CCN(Cc3ccc(F)cc3)C(=O)C2)s1`, the figure is -0.392%; as for `Cc1c(Cl)c(C(=O)N2C[C@@H](C(=O)O)[C@H](c3cccnc3)C2)nn1C`, 6.21%; as for `c1ccc(-c2cc(CN3CCCCCC3c3ccco3)on2)nc1` (configuration not stated), -6.19%.
Take `COc1cc(NC2CCN(C3CCS(=O)(=O)CC3)CC2)ncn1`: the cytotoxicity at 10 µM came to 1.64%.
The value for `CNC(=O)[C@@H]1C[C@@H](N)CN1C(=O)CCSCc1ccccc1` was 6.7%; that for `Cc1cnc(NCCCN2CCc3ccccc32)nc1` was 2.24%; that for `COc1ccnc(N2C[C@@H](NS(=O)(=O)N(C)C)[C@H](C(C)C)C2)n1` was -144%.
As for `Cc1nc2c(c(N3CC=CC3)n1)CCN(Cc1ccoc1)CC2`, the figure is -6.51%; as for `CC(C)n1ccnc1C1CCN(Cc2ccc(Cl)s2)CC1`, -7.09%.
Regarding `Cc1c[nH]c(CN(C)C(=O)C2CC(=O)N(Cc3ccncc3)C2)n1` (configuration not stated), the cytotoxicity at 10 µM turned out to be 16.7%.
Regarding `CC(C)c1ccc(-c2nonc2N)cc1`, the cytotoxicity at 10 µM was -3.25%.
Consider `CC(C)CN(C)Cc1nc2c(cnn2C)c(=O)[nH]1`, for which the cytotoxicity at 10 µM is -12.3%.
The value for `CC(C)c1nnc(NC(=O)NC2CCN(Cc3ccccc3)C2)s1` (configuration not stated) was -11.2%; that for `NC(=O)Cn1cc(NC(=O)N2CCSCC2)cn1` was -9.95%.
Take `CNc1nc(CNC(=O)Nc2cccc(Cl)c2Cl)cs1`: the cytotoxicity at 10 µM was -15.8%.
`Cn1ccnc1CN1CCN(Cc2noc(C3CC3)n2)CC1`: the cytotoxicity at 10 µM was -1.85%.
With `CC(=O)NCCNC(=O)CN1CCCCC1Cn1cncn1` (configuration not stated), the cytotoxicity at 10 µM was 2.7%.
For `CN(C)S(=O)(=O)CCCN1CCCC1c1noc(C2CC2)n1` (configuration not stated), the cytotoxicity at 10 µM was -10.3%.
Consider `Brc1cccc(-c2nnc(CNCCn3cccn3)o2)c1`, for which the cytotoxicity at 10 µM was -9.59%.
The value for `OC(CNCCn1cccn1)c1cccc(F)c1` (configuration not stated) was -4.41%; that for `Cc1nc(C)n(CC2CN(CCOc3ccccc3C#N)CCO2)n1` (configuration not stated) was -7.45%; that for `Cc1nccn1C1CCCN(C(=O)c2cc(Cl)c3c(c2)OCO3)C1` (configuration not stated) was -2.78%.
Take `CC(C)NC(=O)C1CCN(c2snc3ccccc23)CC1`: the cytotoxicity at 10 µM was -8.18%.
As for `CCOc1ccc(Cl)c(C(=O)N(C)C)n1`, the figure is -11.3%; as for `O=C(c1ccc(O)cc1)N1C[C@@H]2OCCN(c3ncccn3)[C@@H]2C1`, 6.72%; as for `Cc1noc(C)c1CN1CCn2cc(CN3CCCC3)nc2C1`, 5.37%.
For `CN(C)C(=O)N1CC2(CCNCC2)c2cc(F)ccc21`, the cytotoxicity at 10 µM was -79.9%.
Turning to `O=C(O)c1cc2c(nc1N1CCCC1)CCN(C1CCOCC1)CC2`, the cytotoxicity at 10 µM stood at 3.02%.
As for `CC(C)CN1C[C@H]2CCN(c3ncccn3)CC[C@H]2S1(=O)=O`, the cytotoxicity at 10 µM is -11.2%.
Consider `O=C(NC1CC1)[C@H]1C[C@H]2OCC[C@H]2N(Cc2ccc(F)cc2)C1`, for which the cytotoxicity at 10 µM is 3.62%.
`COCC1CC2(CCNCC2)CN1Cc1csc(C)n1` (configuration not stated): the cytotoxicity at 10 µM was determined as 5.77%.
For `CO[C@@H]1CCN(C(=O)c2ccccn2)[C@H]1Cc1ccccc1`, the cytotoxicity at 10 µM was 4.89%.
As to `Cc1ccc(CN2C[C@@H]3CCCO[C@@H]3[C@H](N(C)Cc3ccco3)C2)s1`, the cytotoxicity at 10 µM came to 3.88%.
As for `c1cc(CN2CCO[C@@H]3CNC[C@@H]32)cs1`, the figure is 9.22%; as for `CC(C)CCn1c(=O)[nH]c2cn(-c3ccc(F)cc3)c(=O)n21`, 2.97%; as for `O=C1[C@@H]2CC[C@@H](CN(C3CSCCSC3)C2)N1Cc1cscn1`, -15.1%.
On to `O=C1OCCN1CC(=O)N1C[C@@H]2CC[C@H]1CN(Cc1cscn1)C2`, for which the cytotoxicity at 10 µM is -5.41%.
